# Experimental data from ChEMBL document CHEMBL4371071, “Muscarinic agonist, (±)-quinuclidin-3-yl-(4-fluorophenethyl)(phenyl)carbamate: High affinity, but low subtype selectivity for human M1 - M5 muscarinic acetylcholine receptors” (Bioorg Med Chem Lett, 2019).
# Calls of active or inactive are those of the source. The calls are words filed in the database; no cut-off is given here.
# Assays:
# [1] = target: T1, Muscarinic acetylcholine receptor M1 (Homo sapiens, UniProt P11229); assay: Displacement of [3H]NMS from human M1 AChR expressed in CHO cell membranes after 1 to 2 hrs by liquid scintillation spectrometry method; format: cell-based
# T1 sequence (P11229 whole entry): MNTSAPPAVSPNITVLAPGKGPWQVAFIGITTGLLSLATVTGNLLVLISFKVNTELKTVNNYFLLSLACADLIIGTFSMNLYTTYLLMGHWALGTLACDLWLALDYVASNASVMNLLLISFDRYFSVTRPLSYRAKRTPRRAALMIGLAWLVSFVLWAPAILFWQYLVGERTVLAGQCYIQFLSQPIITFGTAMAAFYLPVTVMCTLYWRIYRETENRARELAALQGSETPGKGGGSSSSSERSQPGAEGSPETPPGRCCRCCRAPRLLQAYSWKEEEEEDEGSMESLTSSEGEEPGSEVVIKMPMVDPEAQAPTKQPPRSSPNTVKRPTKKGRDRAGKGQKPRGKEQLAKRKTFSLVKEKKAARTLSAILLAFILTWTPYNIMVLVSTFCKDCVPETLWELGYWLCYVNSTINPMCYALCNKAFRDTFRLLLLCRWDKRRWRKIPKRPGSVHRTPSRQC
# [2] = target: T2, Muscarinic acetylcholine receptor M4 (Homo sapiens) (UniProt P08173); assay: Displacement of [3H]NMS from human M4 AChR expressed in CHO cell membranes at 100 uM after 1 to 2 hrs by liquid scintillation spectrometry method relative to control
# T2 sequence (whole entry): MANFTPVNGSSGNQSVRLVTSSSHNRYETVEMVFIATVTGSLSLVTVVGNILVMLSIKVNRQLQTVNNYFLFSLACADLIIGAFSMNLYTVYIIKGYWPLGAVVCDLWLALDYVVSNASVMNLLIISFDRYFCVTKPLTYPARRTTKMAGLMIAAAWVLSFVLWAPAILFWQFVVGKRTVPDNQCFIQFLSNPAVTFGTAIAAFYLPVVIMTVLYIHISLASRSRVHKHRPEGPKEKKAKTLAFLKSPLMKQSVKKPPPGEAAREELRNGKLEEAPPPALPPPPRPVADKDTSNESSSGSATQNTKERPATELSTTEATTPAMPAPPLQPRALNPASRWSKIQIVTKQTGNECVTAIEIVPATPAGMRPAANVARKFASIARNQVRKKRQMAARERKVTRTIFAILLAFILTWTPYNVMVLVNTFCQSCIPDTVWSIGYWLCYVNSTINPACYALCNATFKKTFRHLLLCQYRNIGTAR
# Method in brief: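 CHO membranes expressing the human subtype (20 µg protein/well) with 0.3 nM [3H]NMS and analog (1 nM–100 µM) in 50 mM Tris-HCl pH 7.4, 2 h at 25 °C. […] Filtered on GF/B, washed, counted by scintillation. IC50 taken from curves to give Ki; three independent experiments in duplicate.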
# [3] = target: T3, Muscarinic acetylcholine receptor M5 (Homo sapiens) (UniProt P08912); assay: Displacement of [3H]NMS from human M5 AChR expressed in CHO cell membranes at 100 uM after 1 to 2 hrs by liquid scintillation spectrometry method relative to control
# T3 sequence (whole entry): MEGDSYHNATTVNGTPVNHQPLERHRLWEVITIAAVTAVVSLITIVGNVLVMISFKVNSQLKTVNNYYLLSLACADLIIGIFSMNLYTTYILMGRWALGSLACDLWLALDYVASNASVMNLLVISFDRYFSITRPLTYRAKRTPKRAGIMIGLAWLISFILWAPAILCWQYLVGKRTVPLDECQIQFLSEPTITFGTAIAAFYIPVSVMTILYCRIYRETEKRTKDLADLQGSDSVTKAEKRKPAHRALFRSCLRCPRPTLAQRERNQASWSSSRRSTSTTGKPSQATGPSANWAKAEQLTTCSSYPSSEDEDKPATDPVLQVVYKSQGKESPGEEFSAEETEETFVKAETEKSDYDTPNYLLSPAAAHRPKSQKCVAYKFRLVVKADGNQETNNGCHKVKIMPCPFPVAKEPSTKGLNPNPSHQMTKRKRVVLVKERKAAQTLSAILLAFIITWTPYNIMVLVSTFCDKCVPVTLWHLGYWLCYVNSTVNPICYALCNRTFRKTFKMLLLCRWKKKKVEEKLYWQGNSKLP
# Method in brief: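 CHO membranes expressing human M5 (10 µg protein/well) with 0.3 nM [3H]NMS and analog (1 nM–100 µM) in 50 mM Tris-HCl pH 7.4, 2 h at 25 °C. […] Filtered on GF/B, counted by scintillation. IC50 converted to Ki; three independent experiments in duplicate.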
# [4] = target: T4, Muscarinic acetylcholine receptor M5 (Homo sapiens, UniProt P08912); assay: Displacement of [3H]NMS from human M5 AChR expressed in CHO cell membranes after 1 to 2 hrs by liquid scintillation spectrometry method
# T4 sequence (P08912 whole entry): T3 sequence (whole entry)
# Method in brief: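 CHO membranes expressing human M5 (10 µg protein/well) with 0.3 nM [3H]NMS and analog (1 nM–100 µM) in 50 mM Tris-HCl pH 7.4, 2 h at 25 °C. Filtered on GF/B, counted by scintillation. IC50 converted to Ki; three independent experiments in duplicate.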
# [5] = organism: Homo sapiens; assay: Selectivity ratio of Ki for displacement of [3H]NMS from human M1 AChR expressed in CHO cell membranes to Ki for displacement of [3H]NMS from human M5 AChR expressed in CHO cell membranes
# [6] = target: Muscarinic acetylcholine receptor (Rattus norvegicus) (UniProt P08482+P08483+P08485+P08911+P10980); assay: Agonist activity at muscarinic acetylcholine receptor in superfused rat striatal slices assessed as augmentation of oxotremorine-induced [3H]DA release at 1 to 10 uM preincubated for 35 mins in presence of [3H]DA followed by oxotremorine addition and measured after 25 mins in presence of scopolamine by liquid scintillation spectroscopic method
# Method in brief: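 Rat striatal slices (500 µm) in Krebs' buffer pH 7.4 at 34 °C for 60 min, with 0.1 µM [3H]DA over the final 30 min. Superfused at 0.6 mL/min with 10 µM nomifensine and 10 µM pargyline; 5-min fractions. Basal outflow taken over 15 min, then test agent 35 min, then 100 µM oxotremorine 25 min. Overflow = summed radioactivity minus basal, by scintillation; n = 4–10.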
smiles,measurement,setting,value
O=C(OC1CN2CCC1CC2)N(CCc1ccc(F)cc1)c1ccccc1 (racemic),Ki,[1],2 nM
same,Imax,[2],99.8%
same,Imax,[3],99.8%
same,Ki,[4],1.8 nM
same,Ratio Ki,[5],1.1
same,Activity,[6],inactive
